Laboratory results from ChEMBL document CHEMBL1649418, “Pyrimidine derivatives as potent and selective A3 adenosine receptor antagonists” (J Med Chem, 2011).
pKi: −log10 of the molar value.

How the values were obtained:
Type in all cases: cell-based
[1] = target: T1, Adenosine receptor A1 (Homo sapiens) (UniProt P30542); assay: Displacement of [3H]DPCPX from human adenosine A1 receptor expressed in CHO cells at 0.1 uM by liquid scintillation counting
T1 sequence (whole entry): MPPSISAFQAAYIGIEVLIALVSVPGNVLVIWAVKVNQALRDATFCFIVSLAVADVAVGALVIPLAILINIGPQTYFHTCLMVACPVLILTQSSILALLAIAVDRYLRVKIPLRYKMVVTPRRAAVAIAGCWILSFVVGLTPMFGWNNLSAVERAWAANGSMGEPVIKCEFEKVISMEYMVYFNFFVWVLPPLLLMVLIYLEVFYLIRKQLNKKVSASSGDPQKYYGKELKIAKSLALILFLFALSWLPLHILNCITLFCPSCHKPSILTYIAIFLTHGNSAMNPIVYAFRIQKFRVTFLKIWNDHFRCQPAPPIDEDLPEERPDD
Outline: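 Transfected CHO cell membranes (15 μg) were incubated with [3H]DPCPX at 25 °C for 60 min, with six test concentrations from 0.1 nM to 1 μM. Nonspecific binding was defined with 10 μM R-PIA. Filters were washed four times with ice-cold buffer before scintillation counting. Ki (Cheng–Prusoff) is mean ± SEM, n=3; % displacement at 0.1 μM is n=2.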

[2] = target: T2, Adenosine receptor A3 (Homo sapiens) (UniProt P0DMS8); assay: Displacement of [3H]NECA from human adenosine A3 receptor expressed in human HeLa cells at 0.1 uM by liquid scintillation counting
T2 sequence (whole entry): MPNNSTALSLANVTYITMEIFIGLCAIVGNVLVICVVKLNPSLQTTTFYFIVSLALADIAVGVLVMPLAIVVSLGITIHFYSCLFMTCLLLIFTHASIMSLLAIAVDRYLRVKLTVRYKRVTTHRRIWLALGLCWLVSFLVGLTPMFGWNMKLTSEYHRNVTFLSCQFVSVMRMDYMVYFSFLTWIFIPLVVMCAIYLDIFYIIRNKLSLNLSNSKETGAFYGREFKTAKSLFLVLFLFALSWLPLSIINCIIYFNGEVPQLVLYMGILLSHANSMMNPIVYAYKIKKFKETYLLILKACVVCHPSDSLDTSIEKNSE
Outline: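 HeLa membranes (90 μg) carrying hA3AR were incubated with [3H]NECA (30 nM) at 25 °C for 180 min, with six concentrations from 0.1 nM to 1 μM. Nonspecific binding was defined with 100 μM R-PIA. Filters were washed six times and counted by scintillation. Ki (Cheng–Prusoff) is mean ± SEM, n=3; % displacement at 0.1 μM is n=2.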

[3] = target: T3, Adenosine receptor A2b (Homo sapiens) (UniProt P29275); assay: Displacement of [3H]DPCPX from human adenosine A2B receptor expressed in HEK293 cells at 0.1 uM by liquid scintillation counting
T3 sequence (whole entry): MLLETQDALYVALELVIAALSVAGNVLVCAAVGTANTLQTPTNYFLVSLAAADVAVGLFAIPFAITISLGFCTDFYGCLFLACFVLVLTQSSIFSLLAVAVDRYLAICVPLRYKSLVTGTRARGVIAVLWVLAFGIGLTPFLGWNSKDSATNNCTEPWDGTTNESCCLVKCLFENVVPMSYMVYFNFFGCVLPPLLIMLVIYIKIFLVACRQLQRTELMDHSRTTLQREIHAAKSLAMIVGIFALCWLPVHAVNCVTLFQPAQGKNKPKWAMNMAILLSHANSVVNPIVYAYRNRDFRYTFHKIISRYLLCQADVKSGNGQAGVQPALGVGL
Outline: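 HEK-293 membranes (18 μg) were incubated with [3H]DPCPX (35 nM) at 25 °C for 30 min, with six concentrations from 0.1 nM to 1 μM. Nonspecific binding was defined with 400 μM NECA. Filters were washed six times with ice-cold buffer and counted by scintillation. Ki (Cheng–Prusoff) is mean ± SEM, n=3; % displacement at 0.1 μM is n=2.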

Adenosine receptor A2a = Adenosine receptor A2a (Homo sapiens, UniProt P29274); assay: Displacement of [3H][…] from human adenosine A2A receptor expressed in human HeLa cells at 0.1 uM by liquid scintillation counting
Outline: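 Nonspecific binding was defined with 50 μM NECA. Filters were washed four times with ice-cold buffer, then counted by scintillation. Ki (Cheng–Prusoff) is mean ± SEM, n=3; % displacement at 0.1 μM is n=2.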

Adenosine receptor A3 = target: T4, Adenosine receptor A3 (Homo sapiens, UniProt P0DMS8); assay: Displacement of [3H]NECA from human adenosine A3 receptor expressed in human HeLa cells by liquid scintillation counting; settings: for pKi: read-out: Ki
T4 sequence (P0DMS8 whole entry): T2 sequence (whole entry)
Outline: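 HeLa membranes (90 μg) carrying hA3AR were incubated with [3H]NECA (30 nM) at 25 °C for 180 min, with six concentrations from 0.1 nM to 1 μM. Nonspecific binding was defined with 100 μM R-PIA. Filters were washed six times and counted by scintillation.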

Chain of Adenosine receptor A2a (P29274 whole entry): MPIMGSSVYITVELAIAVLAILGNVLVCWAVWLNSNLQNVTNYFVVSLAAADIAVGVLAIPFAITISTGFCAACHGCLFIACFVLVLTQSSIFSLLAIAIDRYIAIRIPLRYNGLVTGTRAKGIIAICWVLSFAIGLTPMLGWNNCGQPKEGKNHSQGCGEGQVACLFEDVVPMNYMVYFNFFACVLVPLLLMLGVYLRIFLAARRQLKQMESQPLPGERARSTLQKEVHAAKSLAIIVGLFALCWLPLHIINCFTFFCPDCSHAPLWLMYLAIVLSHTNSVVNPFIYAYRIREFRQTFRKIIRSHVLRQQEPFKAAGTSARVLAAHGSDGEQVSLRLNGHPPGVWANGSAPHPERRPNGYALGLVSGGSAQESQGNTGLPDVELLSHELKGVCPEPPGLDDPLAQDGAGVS

| inhibition [1] | inhibition [2] | inhibition [3] | inhibition (Adenosine receptor A2a) | pKi (Adenosine receptor A3) | Ki (Adenosine receptor A3; read-out: pKi (converted)) | SMILES |
| --- | --- | --- | --- | --- | --- | --- |
| 18% | 27% | 2% | 5% | – | – | CCCC(=O)Nc1nc(-c2ccc(F)cc2)cc(-c2ccc(F)cc2)n1 |
| 2% | 15% | 9% | 24% | – | – | CCCC(=O)Nc1nc(-c2ccc(OC)cc2)cc(-c2ccc(OC)cc2)n1 |
| 16% | – | 1% | 21% | 6.99 | – | CCCC(=O)Nc1cc(-c2ccc(Cl)cc2)nc(-c2ccc(Cl)cc2)n1 |
| 3% | 16% | 11% | 2% | – | – | CCC(=O)Nc1nc(-c2ccoc2)cc(-c2ccoc2)n1 |
| 24% | – | 21% | 15% | 5.72 | – | CCC(=O)Nc1nc(-c2ccco2)cc(-c2ccco2)n1 |
| 18% | – | 1% | 1% | 7.80 | – | COc1ccc(-c2cc(NC(=O)C(C)C)nc(-c3ccc(OC)cc3OC)n2)c(OC)c1 |
| 11% | 21% | 0% | 17% | – | – | CCCC(=O)Nc1nc(-c2ccoc2)cc(-c2ccoc2)n1 |
| 1% | – | 2% | 1% | 7.15 | – | CSc1ccc(-c2cc(NC(C)=O)nc(-c3ccc(SC)cc3)n2)cc1 |
| 1% | – | 4% | 1% | 7.25 | 257 nM | COc1ccc(-c2cc(NC(=O)C3CCCCC3)nc(-c3ccc(OC)cc3OC)n2)c(OC)c1 |
| 5% | – | 3% | 1% | 7.91 | – | COc1ccc(-c2cc(NC(=O)C(C)C)nc(-c3ccc(OC)cc3)n2)cc1 |
| 1% | 17% | 1% | 12% | – | – | CCC(=O)Nc1nc(-c2ccc(C(C)=O)cc2)cc(-c2ccc(C(C)=O)cc2)n1 |
| 3% | – | 3% | 6% | 7.33 | – | CC(=O)Nc1nc(-c2ccc(C)cc2)cc(-c2ccc(C)cc2)n1 |
| 13% | 18% | 1% | 11% | – | – | CCCC(=O)Nc1nc(-c2ccccc2OC)cc(-c2ccccc2OC)n1 |
| 3% | 17% | 3% | 14% | – | – | CCC(=O)Nc1nc(-c2ccc(OC)cc2OC)cc(-c2ccc(OC)cc2OC)n1 |
| 2% | 10% | 2% | 1% | – | – | CC(=O)Nc1nc(-c2ccc(C(F)(F)F)cc2)cc(-c2ccc(C(F)(F)F)cc2)n1 |
| 2% | 1% | 1% | 2% | – | – | CC(=O)Nc1nc(-c2ccc(Cl)cc2)cc(-c2ccc(Cl)cc2)n1 |
| 14% | 1% | 15% | 16% | – | – | CCCC(=O)Nc1nc(-c2ccc(OC)cc2OC)cc(-c2ccc(OC)cc2OC)n1 |
| 7% | 2% | 14% | 8% | – | – | CC(=O)Nc1nc(-c2ccc(C(C)=O)cc2)cc(-c2ccc(C(C)=O)cc2)n1 |
| 3% | – | 8% | 6% | 7.24 | – | CCC(CC)C(=O)Nc1cc(-c2ccc(OC)cc2)nc(-c2ccc(OC)cc2)n1 |
| 3% | 12% | 1% | 2% | – | – | CCCC(=O)Nc1cc(-c2ccc(SC)cc2)nc(-c2ccc(SC)cc2)n1 |

| inhibition [1] | inhibition [2] | inhibition [3] | inhibition (Adenosine receptor A2a) | pKi (Adenosine receptor A3) | Ki (Adenosine receptor A3; read-out: pKi (converted)) | SMILES |
| --- | --- | --- | --- | --- | --- | --- |
| 1% | 9% | 11% | 19% | – | – | CC(=O)Nc1nc(-c2ccco2)cc(-c2ccco2)n1 |
| 21% | 22% | 2% | 13% | – | – | CCC(=O)Nc1nc(-c2ccccc2OC)cc(-c2ccccc2OC)n1 |
| 1% | – | 1% | 14% | 7.62 | – | COc1ccccc1-c1cc(NC(C)=O)nc(-c2ccccc2OC)n1 |
| 16% | – | 3% | 2% | 7.23 | – | CCCC(=O)Nc1cc(-c2ccc(C)cc2)nc(-c2ccc(C)cc2)n1 |
| 1% | – | 1% | 10% | 7.20 | – | CC(=O)Nc1cc(-c2ccc(Cl)cc2)nc(-c2ccc(Cl)cc2)n1 |
| 1% | – | 3% | 1% | 7.36 | – | CCC(=O)Nc1cc(-c2ccc(SC)cc2)nc(-c2ccc(SC)cc2)n1 |
| 17% | – | 2% | 2% | 7.33 | – | CCC(=O)Nc1cc(/C=C/c2ccccc2)nc(/C=C/c2ccccc2)n1 |
| 1% | – | 1% | 1% | 6.85 | – | CCC(=O)Nc1nc(/C=C/c2ccccc2)cc(/C=C/c2ccccc2)n1 |
| 1% | – | 1% | 13% | 7.81 | – | CC(=O)Nc1cc(/C=C/c2ccccc2)nc(/C=C/c2ccccc2)n1 |
| 1% | – | 1% | 15% | 7.00 | – | CC(=O)Nc1nc(-c2ccc3c(c2)OCO3)cc(-c2ccc3c(c2)OCO3)n1 |
| 2% | – | 1% | 1% | 6.88 | – | CCCC(=O)Nc1cc(-c2ccc(C(C)=O)cc2)nc(-c2ccc(C(C)=O)cc2)n1 |
| 5% | – | 1% | 1% | 7.49 | – | COc1ccc(-c2cc(NC(=O)C3CCCCC3)nc(-c3ccc(OC)cc3)n2)cc1 |
| 1% | – | 1% | 1% | 6.90 | – | CC(=O)Nc1cc(-c2ccc(C(F)(F)F)cc2)nc(-c2ccc(C(F)(F)F)cc2)n1 |
| 1% | – | 2% | 2% | 7.28 | – | CCC(CC)C(=O)Nc1cc(-c2ccc(OC)cc2OC)nc(-c2ccc(OC)cc2OC)n1 |
| 10% | – | 16% | 13% | 7.60 | – | CC(=O)Nc1cc(-c2ccc(C(C)=O)cc2)nc(-c2ccc(C(C)=O)cc2)n1 |
| 1% | – | 2% | 1% | 7.36 | – | CCC(=O)Nc1cc(-c2ccc(C(C)=O)cc2)nc(-c2ccc(C(C)=O)cc2)n1 |
| 18% | – | 14% | 12% | 7.99 | – | CCCC(=O)Nc1cc(-c2ccc(OC)cc2OC)nc(-c2ccc(OC)cc2OC)n1 |
| 1% | – | 3% | 1% | 6.80 | – | CCC(=O)Nc1nc(-c2ccc(C)cc2)cc(-c2ccc(C)cc2)n1 |
| 6% | – | 8% | 14% | 7.95 | – | CCC(=O)Nc1cc(-c2ccc(OC)cc2OC)nc(-c2ccc(OC)cc2OC)n1 |

| SMILES | inhibition [1] | inhibition [2] | inhibition [3] | inhibition (Adenosine receptor A2a) | pKi (Adenosine receptor A3) | Ki (Adenosine receptor A3; read-out: pKi (converted)) |
| --- | --- | --- | --- | --- | --- | --- |
| COc1ccc(-c2cc(NC(C)=O)nc(-c3ccc(OC)cc3)n2)cc1 | 1% | – | 4% | 10% | – | – |
